Data published in ChEMBL document CHEMBL3232728, “Synthesis, molecular docking and biological evaluation of metronidazole derivatives containing piperazine skeleton as potential antibacterial agents” (Bioorg Med Chem, 2014).
Values after ≈ are worked out from the molar mass of the structure shown.

Legend:
[1] = system: Bacillus subtilis; assay: Antibacterial activity against Bacillus subtilis ATCC 530 after 24 hrs by two-fold serial dilution method; type: functional; conditions: ATCC 530, 24 h
Outline: (§1)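 Run in Mueller-Hinton medium, read by MTT method, with compounds tested in nutrient broth (NB) by two-fold serial dilution. Seeded broth containing microbial spores was prepared in NB from 24 h old cultures grown on nutrient agar.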

[2] = system: Escherichia coli; assay: Antibacterial activity against Escherichia coli ATCC 25922 after 24 hrs by two-fold serial dilution method; type: functional; conditions: ATCC 25922, 24 h; outline: as §1
[3] = system: Staphylococcus aureus; assay: Antibacterial activity against Staphylococcus aureus ATCC 25923 after 24 hrs by two-fold serial dilution method; type: functional; conditions: ATCC 25923, 24 h; outline: as §1
[4] = system: Pseudomonas aeruginosa; assay: Antibacterial activity against Pseudomonas aeruginosa ATCC 27853 after 24 hrs by two-fold serial dilution method; type: functional; conditions: ATCC 27853, 24 h; outline: as §1
[5] = Toxicity in RBC (unknown origin) assessed as hemolysis; type: cell-based; conditions: erythrocyte
[6] = Inhibition of Staphylococcus aureus TyrRS compound preincubated for 10 mins by liquid scintillation counting in presence of L-ring-3,5-[3H]tyrosine

Compound `COc1cccc(N2CCN(CCn3c([N+](=O)[O-])cnc3C)CC2)c1` has an MIC [1] of 0.805 µg/mL (≈ 2.33 µM), an MIC [2] greater than 50 µg/mL and an MIC [3] of 0.656 µg/mL (≈ 1.9 µM). For the same compound, the MIC [4] was greater than 50 µg/mL, the LC30 [5] was greater than 10000 µg/mL and the IC50 [6] was 7.65 µM.

Compound `Cc1ncc([N+](=O)[O-])n1CCN1CCN(c2ccccc2)CC1` has an MIC [1] of 1.55 µg/mL (≈ 4.92 µM), an MIC [2] greater than 50 µg/mL and an MIC [3] greater than 50 µg/mL. It also gave an MIC [4] greater than 50 µg/mL, an LC30 [5] greater than 10000 µg/mL and an IC50 [6] of 20.5 µM.

`Cc1ncc([N+](=O)[O-])n1CCN1CCN(c2ccc(F)cc2)CC1` showed an MIC [1] greater than 50 µg/mL, an MIC [2] greater than 50 µg/mL and an MIC [3] greater than 50 µg/mL. The MIC [4] was greater than 50 µg/mL, the LC30 [5] was greater than 10000 µg/mL and the IC50 [6] was 25.2 µM.

In the case of `Cc1ncc([N+](=O)[O-])n1CCN1CCN(c2cccc(Cl)c2Cl)CC1`, the MIC [1] is reported as 14.4 µg/mL (≈ 37.4 µM), the MIC [2] is reported as greater than 50 µg/mL and the MIC [3] is reported as 11.1 µg/mL (≈ 28.9 µM). For the same compound, the MIC [4] was greater than 50 µg/mL, the LC30 [5] was greater than 10000 µg/mL and the IC50 [6] was 13.6 µM.

`Cc1ncc([N+](=O)[O-])n1CCN1CCN(c2ccccc2Cl)CC1` showed an MIC [1] of 0.142 µg/mL (≈ 0.406 µM), an MIC [2] greater than 50 µg/mL and an MIC [3] of 0.203 µg/mL (≈ 0.58 µM). It also gave an MIC [4] greater than 50 µg/mL, an LC30 [5] greater than 10000 µg/mL and an IC50 [6] of 0.0086 µM.

`Cc1ncc([N+](=O)[O-])n1CCN1CCN(c2ccccc2F)CC1` gave an MIC [1] greater than 50 µg/mL, an MIC [2] greater than 50 µg/mL and an MIC [3] of 17.1 µg/mL (≈ 51.3 µM). It also gave an MIC [4] greater than 50 µg/mL, an LC30 [5] greater than 10000 µg/mL and an IC50 [6] of 23.4 µM.

In the case of `Cc1ncc([N+](=O)[O-])n1CCN1CCN(c2cccc(Cl)c2)CC1`, the MIC [1] is reported as 2.57 µg/mL (≈ 7.34 µM), the MIC [2] is reported as greater than 50 µg/mL and the MIC [3] is reported as 1.8 µg/mL (≈ 5.15 µM). For the same compound, the MIC [4] was greater than 50 µg/mL, the LC30 [5] was greater than 10000 µg/mL and the IC50 [6] was 10.5 µM.

Work on `COc1ccccc1N1CCN(CCn2c([N+](=O)[O-])cnc2C)CC1` yielded an MIC [1] of 0.272 µg/mL (≈ 0.787 µM), an MIC [2] greater than 50 µg/mL and an MIC [3] of 0.583 µg/mL (≈ 1.69 µM). For the same compound, the MIC [4] was greater than 50 µg/mL, the LC30 [5] was greater than 10000 µg/mL and the IC50 [6] was 1.12 µM.

With `Cc1ncc([N+](=O)[O-])n1CCN1CCN(c2cccc(C(F)(F)F)c2)CC1` the MIC [1] was 3.29 µg/mL (≈ 8.58 µM), the MIC [2] was greater than 50 µg/mL and the MIC [3] was 18.1 µg/mL (≈ 47.2 µM). For the same compound, the MIC [4] was greater than 50 µg/mL, the LC30 [5] was greater than 10000 µg/mL and the IC50 [6] was 15.3 µM.

`Cc1ccc(N2CCN(CCn3c([N+](=O)[O-])cnc3C)CC2)c(C)c1` gave an MIC [1] of 4.31 µg/mL (≈ 12.6 µM), an MIC [2] greater than 50 µg/mL and an MIC [3] of 1.61 µg/mL (≈ 4.69 µM). It also gave an MIC [4] greater than 50 µg/mL, an LC30 [5] greater than 10000 µg/mL and an IC50 [6] of 12.6 µM.

In the case of `Cc1ncc([N+](=O)[O-])n1CCN1CCN(c2ccc(Cl)c(Cl)c2)CC1`, the MIC [1] is reported as 6.83 µg/mL (≈ 17.8 µM), the MIC [2] is reported as greater than 50 µg/mL and the MIC [3] is reported as 11.6 µg/mL (≈ 30.1 µM). For the same compound, the MIC [4] was greater than 50 µg/mL, the LC30 [5] was greater than 10000 µg/mL and the IC50 [6] was 16.2 µM.

`COc1ccc(N2CCN(CCn3c([N+](=O)[O-])cnc3C)CC2)cc1` gave an MIC [1] of 0.033 µg/mL (≈ 0.0955 µM), an MIC [2] greater than 50 µg/mL and an MIC [3] of 0.123 µg/mL (≈ 0.356 µM). For the same compound, the MIC [4] was greater than 50 µg/mL, the LC30 [5] was greater than 10000 µg/mL and the IC50 [6] was 0.0067 µM.

With `Cc1ncc([N+](=O)[O-])n1CCN1CCN(C(c2ccccc2)c2ccccc2)CC1` the MIC [1] was 0.011 µg/mL (≈ 0.0271 µM), the MIC [2] was greater than 50 µg/mL and the MIC [3] was 0.003 µg/mL (≈ 0.0074 µM). The MIC [4] was greater than 50 µg/mL, the LC30 [5] was greater than 10000 µg/mL and the IC50 [6] was 0.0024 µM.

For `Cc1ncc([N+](=O)[O-])n1CCN1CCN(C(c2ccccc2)c2ccc(Cl)cc2)CC1` (configuration not stated), the MIC [1] was 0.185 µg/mL (≈ 0.421 µM), the MIC [2] was greater than 50 µg/mL and the MIC [3] was 0.593 µg/mL (≈ 1.35 µM). It also gave an MIC [4] greater than 50 µg/mL, an LC30 [5] greater than 10000 µg/mL and an IC50 [6] of 1.72 µM.

For `Cc1ncc([N+](=O)[O-])n1CCN1CCN(C(c2ccc(F)cc2)c2ccc(F)cc2)CC1`, the MIC [1] was greater than 50 µg/mL, the MIC [2] was greater than 50 µg/mL and the MIC [3] was greater than 50 µg/mL. The MIC [4] was greater than 50 µg/mL, the LC30 [5] was greater than 10000 µg/mL and the IC50 [6] was 25.8 µM.

With `O=C(N[C@H](CO)[C@H](O)c1ccc([N+](=O)[O-])cc1)C(Cl)Cl` [CHLORAMPHENICOL] the MIC [1] was 0.078 µg/mL (≈ 0.241 µM), the MIC [2] was 0.064 µg/mL (≈ 0.198 µM) and the MIC [3] was 0.178 µg/mL (≈ 0.551 µM).

Work on `CC1(C)S[C@@H]2[C@H](NC(=O)Cc3ccccc3)C(=O)N2[C@H]1C(=O)O` [PENICILLIN G] yielded an MIC [1] of 0.335 µg/mL (≈ 1 µM), an MIC [2] of 22.8 µg/mL (≈ 68.3 µM) and an MIC [3] of 1.02 µg/mL (≈ 3.06 µM). The MIC [4] was 18.6 µg/mL (≈ 55.7 µM).
